# Data from ChEMBL document CHEMBL4038269, “Design, synthesis and evaluation of novel feruloyl-donepezil hybrids as potential multitarget drugs for the treatment of Alzheimer's disease” (Eur J Med Chem, 2017).
# The source made the active and inactive calls. The rule behind the calls is not given here.
# Legend:
# [1] = Antioxidant activity assessed as DPPH radical scavenging activity measured after 30 mins; format: functional
# Outline: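 DPPH scavenging: compound at 12.5, 25, 50 and 100 µM in ethanol (4 mL) mixed with 1 mL of 0.5 mM DPPH in ethanol. Shaken 30 min at room temperature, absorbance read at 517 nm. % inhibition = (A control − A sample)/A control × 100. Run in triplicate; EC50 obtained by linear regression of mean values.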
# SH-SY5Y [2] = assay: Neuroprotective activity in human SH-SY5Y cells assessed as reduction in amyloid beta (1 to 42)-induced exocytosis at 20 uM after 4 hrs by MTT dye based microscopic method; format: functional, cell-based
# Outline: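 SH-SY5Y cells seeded at 3 x 10^4 cells/well, grown 24 h. Treated with compound (20 µM) plus Aβ1-42 oligomers (10 µM) for 4 h at 37 °C. Oligomers were prepared from HFIP-treated, DMSO-dissolved peptide and checked by TEM. MTT (5 mg/mL in PBS) added for 2 h. Cells inspected by light microscopy for needle-like exocytosed formazan crystals.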
# [3] = Metal chelating activity assessed as absorption maximum for compound-Cu2+ complex formation at 75 uM after 30 mins by UV-Vis spectrophotometric method (reference value: 237.2 nanometer); format: functional
# Outline: (§1)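 UV-Vis spectra in ethanol of compound at 75 µM alone or after 30 min incubation with CuSO4, FeSO4, FeCl3 or ZnCl2 (150 µM). Absorption maxima recorded.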
# [4] = Metal chelating activity assessed as absorption maximum for compound-Fe2+ complex formation at 75 uM after 30 mins by UV-Vis spectrophotometric method (reference value: 237.2 nanometer); format: functional; outline: as §1
# SH-SY5Y [5] = assay: Antioxidant activity in human SH-SY5Y cells assessed as reduction in H2O2-induced reactive oxygen species formation measured after 24 hrs by DCFH-DA probe based fluorescence assay; format: functional, cell-based
# [6] = Cytotoxicity against human SH-SY5Y cells assessed as reduction in cell viability at 40 uM after 24 hrs by MTT assay relative to control; format: cell-based; details: read-out: INH
# Outline: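 SH-SY5Y cells seeded at 2 x 10^4 cells/well, grown 24 h, then exposed to compound 1.25–40 µM for 24 h at 37 °C. MTT (5 mg/mL in PBS) added for 2 h and formazan dissolved in isopropanol. Read at 570 nm, reference 690 nm. Viability loss reported as percent at the top concentration, 40 µM.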
# [7] = Metal chelating activity assessed as absorption maximum for compound-Zn2+ complex formation at 75 uM after 30 mins by UV-Vis spectrophotometric method; format: functional; outline: as §1
# SH-SY5Y [8] = assay: Antioxidant activity in human SH-SY5Y cells assessed as increase in GSH level at 20 uM by MCB probe based assay relative to control; format: functional; details: TDE = time-dependent effect
# Outline: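 SH-SY5Y cells (DMEM, 10% FBS, 37 °C, 5% CO2) seeded at 2 x 10^4 cells/well and grown 24 h. Treated with 20 µM compound for 3-24 h. Then 50 µM monochlorobimane in PBS for 30 min at 37 °C. GSH fluorescence read at ex 360/em 465 nm, as % of control cells. Mean ± SD of three independent experiments.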
# [9] = Metal chelating activity assessed as compound-Fe3+ complex formation at 75 uM after 30 mins by UV-Vis spectrophotometric method; format: functional; outline: as §1
# Mus musculus [10] = assay: In vivo inhibition of COX-2 activity in carrageenan-induced Swiss mouse serum at 100 umol/kg, po pretreated for 1 hr followed by carrageenan challenge after 3 hrs by ELISA relative to control; format: functional
# Outline: (§2)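 Male Swiss mice given oral drug (100 µmol/kg) or vehicle 1 h before intraplantar carrageenan (legend: 400 µg/paw). At 3 h, animals anaesthetised with chloral hydrate and cardiac blood taken. Serum separated (1500 rpm, 20 min) and frozen at -70 °C. COX-1, COX-2 and 5-LOX measured by specific sandwich ELISA at 450 nm. Expressed as % enzymatic activity, mean ± SEM, n=8.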
# Mus musculus [11] = assay: In vivo inhibition of COX-1 activity in carrageenan-induced Swiss mouse serum at 100 umol/kg, po pretreated for 1 hr followed by carrageenan challenge after 3 hrs by ELISA relative to control; format: functional; outline: as §2
# SH-SY5Y [12] = assay: Neuroprotective activity in human SH-SY5Y cells assessed as reduction in amyloid beta (1 to 42)-induced reactive oxygen species formation at 20 uM after 3 hrs by DHE probe based fluorescence microscopic method; format: functional, cell-based
# Outline: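 SH-SY5Y cells on 8-well slides (1x10^4/well, 24 h) treated 3 h with compound (20 µM) and Aβ1-42 oligomers (10 µM) at 37 °C. Stained with dihydroethidium (10 µM, 30 min, dark), then 1 h in serum-free DMEM. Fluorescence imaged by microscopy; four random fields of 50–100 cells quantified in arbitrary units.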
# Acetylcholinesterase = Acetylcholinesterase (Electrophorus electricus, UniProt O42275); assay: Inhibition of Electrophorus electricus AChE using acetylthiocholine iodide as substrate pretreated for 10 mins followed by substrate addition measured at 12 secs interval for 5 mins by Ellman's method
# Sequence of Acetylcholinesterase (O42275 whole entry): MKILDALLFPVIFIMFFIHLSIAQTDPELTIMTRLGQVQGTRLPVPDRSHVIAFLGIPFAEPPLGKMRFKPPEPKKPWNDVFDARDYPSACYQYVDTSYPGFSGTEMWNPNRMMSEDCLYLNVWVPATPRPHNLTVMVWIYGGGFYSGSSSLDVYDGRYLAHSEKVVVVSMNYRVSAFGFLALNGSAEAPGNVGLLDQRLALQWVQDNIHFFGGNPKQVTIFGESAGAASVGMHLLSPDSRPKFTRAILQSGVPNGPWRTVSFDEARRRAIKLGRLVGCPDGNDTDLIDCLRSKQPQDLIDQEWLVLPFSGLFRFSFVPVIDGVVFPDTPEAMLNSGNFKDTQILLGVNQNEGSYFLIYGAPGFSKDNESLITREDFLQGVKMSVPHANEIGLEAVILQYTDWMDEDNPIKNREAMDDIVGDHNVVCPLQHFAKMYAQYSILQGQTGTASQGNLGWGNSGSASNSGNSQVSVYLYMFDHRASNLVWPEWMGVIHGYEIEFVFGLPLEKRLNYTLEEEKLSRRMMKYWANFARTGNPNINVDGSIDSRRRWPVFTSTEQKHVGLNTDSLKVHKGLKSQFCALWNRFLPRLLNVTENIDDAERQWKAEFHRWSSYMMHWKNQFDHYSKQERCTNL
# [13] = biological target: T1, Nuclear factor erythroid 2-related factor 2 (Homo sapiens) (UniProt Q16236); assay: Induction of Nrf2 nuclear translocation in human SH-SY5Y cells assessed as Nrf2 binding to antioxidant response element at 20 uM measured after 1 to 6 hrs by TransAM ELISA; format: cell-based; details: TDE = time-dependent effect
# T1 sequence (whole entry): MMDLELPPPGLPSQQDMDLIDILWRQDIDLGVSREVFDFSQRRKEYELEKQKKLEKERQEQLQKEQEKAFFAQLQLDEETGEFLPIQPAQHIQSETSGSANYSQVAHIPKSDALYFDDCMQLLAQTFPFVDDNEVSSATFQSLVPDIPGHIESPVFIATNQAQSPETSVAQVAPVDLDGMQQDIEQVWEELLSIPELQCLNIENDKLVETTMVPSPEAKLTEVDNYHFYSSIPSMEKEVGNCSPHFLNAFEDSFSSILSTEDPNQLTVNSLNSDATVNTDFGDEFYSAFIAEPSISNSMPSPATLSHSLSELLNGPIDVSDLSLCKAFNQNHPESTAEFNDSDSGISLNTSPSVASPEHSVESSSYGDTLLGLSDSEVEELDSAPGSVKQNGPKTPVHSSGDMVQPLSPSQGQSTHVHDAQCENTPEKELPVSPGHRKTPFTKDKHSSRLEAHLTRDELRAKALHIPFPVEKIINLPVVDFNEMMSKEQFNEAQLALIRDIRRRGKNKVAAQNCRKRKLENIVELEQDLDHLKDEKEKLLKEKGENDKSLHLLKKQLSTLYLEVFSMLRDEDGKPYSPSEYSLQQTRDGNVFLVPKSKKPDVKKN
# Outline: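 SH-SY5Y cells seeded at 2×10^6 per 60 mm dish, grown 24 h, then given 20 µM compound for 1-6 h at 37 °C. Nuclear extracts prepared by kit. 20 µg nuclear protein tested for Nrf2 DNA binding by TransAM Nrf2 immunoassay. Expressed as % of control cells; mean ± SD of three experiments. Nrf2-transfected COS-7 cells served as positive control.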
structure (smiles),measurement,setting,value
COc1cc(/C=C/C(=O)OCC2CCN(Cc3ccccc3)CC2)ccc1O,EC50,[1],49.4 µM
same,Activity,SH-SY5Y [2],inactive
same,Activity,[3],248 nm
same,Activity,[4],249 nm
same,Activity,SH-SY5Y [5],Dose-dependent effect
same,IC50,"SH-SY5Y [5]; Homo sapiens, SH-SY5Y, 24 h, read-out: IC50",16.9 µM
same,"cytotoxicity at 24 h, 40 µM",[6],6%
same,Activity,[7],inactive
same,Activity,SH-SY5Y [8],Tde
same,Activity,[9],inactive
same,inhibition in vivo at 100 µmol/kg,Mus musculus [10],27%
same,inhibition in vivo at 100 µmol/kg,Mus musculus [11],40%
same,Activity,SH-SY5Y [12],Active
same,IC50,Acetylcholinesterase,0.46 µM
same,Activity,[13],Tde
